Reference: article PMC8324497 (Cell Reports Medicine, 2021)
Like-named read-outs stand apart in the source and are kept apart here.

What was measured:
[1] = system: U-2932; assay: Cell viability MTS assay; assay type: cell-based; conditions: Homo sapiens, U2932, read-out: IC50 mean values
Method in brief: (§1)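 Lymphoma suspension lines were grown in RPMI 1640 with 10–20% heat-inactivated FBS, 1% L-glutamine and penicillin-streptomycin at 37°C, 5% CO2. Cells were plated at 25,000/100 μL (96-well) or 250,000/mL (24-well) with DMSO 0.1% vehicle or rising compound concentrations for 24–72 h. MTS reagent was added at 1:5 and absorbance read at 490 nm. IC50 was taken from three independent experiments (mean ± SD).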

[2] = system: A549; assay: Cell proliferation assay; assay type: cell-based; conditions: Homo sapiens, A549, 72 h
[3] = system: SU-DHL-10; assay: Cell viability MTS assay; assay type: cell-based; conditions: Homo sapiens, SU-DHL10, read-out: IC50 mean values
Method in brief: as §1

[4] = system: OCI-Ly10; assay: Cell viability MTS assay; assay type: cell-based; conditions: Homo sapiens, OCI-Ly10, read-out: IC50 mean values
Method in brief: as §1

[5] = system: SU-DHL-1; assay: Cell viability MTS assay; assay type: cell-based; conditions: Homo sapiens, SU-DHL-1, read-out: IC50 mean values
Method in brief: as §1

[6] = system: BJAB; assay: Cell viability MTS assay; assay type: cell-based; conditions: Homo sapiens, read-out: IC50 mean values
Method in brief: as §1

[7] = system: MSK1 and RSK1 phosphorylation in JeKo-1 and A375 cell lines; assay: Time-dependent western blot of ERK1/2 targets; assay type: cell-based, human
Method in brief: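 JeKo-1 and A375 cells were treated with compound over a time course and lysed in Cell Signaling lysis buffer. Samples of 30 μg protein were denatured at 95°C for 5 min in Laemmli buffer with DTT and run on 4–15% or 4–12% gels. After transfer to PVDF or nitrocellulose, blots took primary antibody overnight in 5% BSA/PBS and IRDye or HRP secondary for 1 h at room temperature. Phospho-MSK1 and phospho-RSK1 were imaged.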

[8] = system: HT-29; assay: Cell proliferation assay; assay type: cell-based; conditions: Homo sapiens, HT-29, 72 h
Method in brief: (§2)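 Adherent solid-tumour cells were seeded at 5,000 cells/well and allowed to attach for 16–24 h at 37°C, 5% CO2. They were exposed to the test compound at 0.0005–10 μM (3-fold serial dilutions) for 72 h. Alamar Blue was added (1X final) for 1–3 h and fluorescence read at 540 nm excitation, 590 nm emission. IC50 came from a sigmoidal variable-slope fit.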

[9] = system: NCI-H1975; assay: Cell proliferation assay; assay type: cell-based; conditions: Homo sapiens, NCI-H1975, 72 h
Method in brief: as §2

[10] = system: phosphorylation of RSK-1 and FRA-1 in HT-29; assay: Western blot of ERK1/2 target phosphorylation; assay type: cell-based, human; conditions: HT-29, BRAF V600E, 4h
Method in brief: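 HT-29 cells were grown in RPMI 1640 with 10–20% heat-inactivated FBS, L-glutamine and penicillin-streptomycin at 37°C, 5% CO2, then exposed to test compound. Lysates were made in Cell Signaling lysis buffer and 30 μg protein was denatured in Laemmli/DTT at 95°C for 5 min. Proteins were run on 4–15% or 4–12% gels, transferred to PVDF or nitrocellulose and probed overnight with primary antibody in 5% BSA/PBS. Detection used HRP or IRDye secondaries.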

[11] = system: DB; assay: Cell viability MTS assay; assay type: cell-based; conditions: Homo sapiens, read-out: IC50 mean values
Method in brief: as §1

[12] = system: ERK1/2 kinases; assay: Primary kinome screening, panel of 335 kinases; assay type: biochemical; conditions: 1.0 μM
Method in brief: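 Radiometric profiling against 335 purified serine/threonine, tyrosine and lipid kinases at a single fixed test-compound concentration of 1 uM. Residual activity (%) = 100 × (cpm of compound − low control)/(high control − low control).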

[13] = system: JVM-2; assay: Cell viability MTS assay; assay type: cell-based; conditions: Homo sapiens, JVM-2, read-out: IC50 mean values
Method in brief: as §1

[14] = system: EB1; assay: Cell viability MTS assay; assay type: cell-based; conditions: Homo sapiens, EB1, read-out: IC50 mean values
Method in brief: as §1

[15] = system: SU-DHL-8; assay: Cell viability MTS assay; assay type: cell-based; conditions: Homo sapiens, SU-DHL-8, read-out: IC50 mean values
Method in brief: as §1

[16] = system: MCF7; assay: Cell proliferation assay; assay type: cell-based; conditions: Homo sapiens, MCF7, 72 h
Method in brief: as §2

[17] = system: panel of 23 solid tumor cell lines; assay: Antiproliferative activity in a panel of 23 solid tumor cell lines; assay type: cell-based; conditions: Homo sapiens
Method in brief: as §2

[18] = system: Z-138; assay: Cell viability MTS assay; assay type: cell-based; conditions: Homo sapiens, Z-138, read-out: IC50 mean values
Method in brief: as §1

[19] = system: 786-O; assay: Cell proliferation assay; assay type: cell-based; conditions: Homo sapiens, 786-0, 72 h
Method in brief: as §2

[20] = system: Ri-1; assay: Cell viability MTS assay; assay type: cell-based; conditions: Homo sapiens, Ri-1, read-out: IC50 mean values
Method in brief: as §1

[21] = system: NCI-H2122; assay: Cell proliferation assay; assay type: cell-based; conditions: Homo sapiens, NCI-H2122, 72 h
[22] = system: PC-3; assay: Cell proliferation assay; assay type: cell-based; conditions: Homo sapiens, PC-3, 72 h
Method in brief: as §2

[23] = system: T-47D; assay: Cell proliferation assay; assay type: cell-based; conditions: Homo sapiens, T47D, 72 h
Method in brief: as §2

[24] = system: PANC-1; assay: Cell proliferation assay; assay type: cell-based; conditions: Homo sapiens, PANC-1, 72 h
[25] = target: ERK1 (Homo sapiens, UniProt P27361); assay: ERK1/ERK2 HTRF enzymatic assay; assay type: biochemical
Method in brief: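 Substrate-ATP mix added, then enzyme mix, and incubated 60 min at room temperature with shaking. Reaction mixture was then transferred into HTRF detection mix for 45 min at room temperature and read in HTRF mode. IC50 from a variable-slope sigmoidal fit.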

[26] = system: SK-MEL-2; assay: Cell proliferation assay; assay type: cell-based; conditions: Homo sapiens, SK-MEL-2, 72 h
[27] = system: MINO; assay: Cell viability MTS assay; assay type: cell-based; conditions: Homo sapiens, read-out: IC50 mean values
Method in brief: as §1

[28] = system: CFPAC-1; assay: Cell proliferation assay; assay type: cell-based; conditions: Homo sapiens, CFPAC-1, 72 h
[29] = target: ERK2 (Homo sapiens, UniProt P28482); assay: ERK1/ERK2 HTRF enzymatic assay; assay type: biochemical
[30] = system: Calu-6; assay: Cell proliferation assay; assay type: cell-based; conditions: Homo sapiens, Calu-6, 72 h

Sequence of ERK2 (P28482 whole entry): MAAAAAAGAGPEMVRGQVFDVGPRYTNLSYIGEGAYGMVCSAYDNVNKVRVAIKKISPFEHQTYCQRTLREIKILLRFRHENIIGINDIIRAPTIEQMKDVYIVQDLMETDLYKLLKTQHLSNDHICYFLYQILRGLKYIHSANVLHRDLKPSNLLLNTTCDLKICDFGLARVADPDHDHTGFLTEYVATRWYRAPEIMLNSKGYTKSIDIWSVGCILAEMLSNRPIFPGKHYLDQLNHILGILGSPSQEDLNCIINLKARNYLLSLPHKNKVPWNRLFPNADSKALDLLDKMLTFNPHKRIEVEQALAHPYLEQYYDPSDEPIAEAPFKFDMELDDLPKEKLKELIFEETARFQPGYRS
Sequence of ERK1 (P27361 whole entry): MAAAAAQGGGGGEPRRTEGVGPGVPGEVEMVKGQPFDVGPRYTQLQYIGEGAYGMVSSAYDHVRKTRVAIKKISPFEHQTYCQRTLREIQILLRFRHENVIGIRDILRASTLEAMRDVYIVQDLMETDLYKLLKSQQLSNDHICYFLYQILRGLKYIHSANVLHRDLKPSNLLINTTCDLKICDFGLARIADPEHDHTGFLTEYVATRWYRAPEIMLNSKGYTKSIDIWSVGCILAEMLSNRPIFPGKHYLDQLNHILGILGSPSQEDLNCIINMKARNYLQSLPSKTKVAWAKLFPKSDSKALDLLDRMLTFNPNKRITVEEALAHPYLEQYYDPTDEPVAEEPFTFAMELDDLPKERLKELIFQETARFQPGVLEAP

SMILES: Cc1cnc(NC2CCOCC2)nc1-n1cnc(C(=O)NC(CN)c2cc(F)cc(Cl)c2)c1 (centres unmarked) [ASN007, N-(2-amino-1-(3-chloro-5-fluorophenyl)ethyl)-1-(5-methyl-2-((tetrahydro-2H-pyran-4-yl)amino)pyrimidin-4-yl)-1H-imidazole-4-carboxamide]
- IC50 [1]: 2300 nM
- IC50 [2]: 53 nM
- IC50 [3]: 1700 nM
- IC50 [4]: 1500 nM
- IC50 [5]: 2300 nM
- IC50 [6]: 4300 nM
- duration of inhibition of ERK1/2 targets MSK1 and RSK1 [7]: at least 72 h
- IC50 [8]: 20 nM
- IC50 [9]: > 10000 nM
- phosphorylation level of ERK1/2 protein targets RSK-1 and FRA-1 [10]: dose-dependent decrease
- IC50 [11]: 1700 nM
- kinase selectivity [12]: selective inhibition of ERK1/2 kinases
- IC50 [13]: 5700 nM
- IC50 [14]: > 10000 nM
- IC50 [15]: 2400 nM
- IC50 [16]: > 10000 nM
- IC50 ([17]; read-out: IC50 range): 13 to 100 nM
- IC50 ([17]; read-out: IC50 values): > 10000 nM
- IC50 ([17]; read-out: median IC50): 37 nM
- IC50 [18]: 500 nM
- IC50 [19]: > 10000 nM
- IC50 [20]: 1600 nM
- IC50 [21]: 15 nM
- IC50 [22]: > 10000 nM
- IC50 [23]: > 10000 nM
- IC50 [24]: 9 nM
- IC50 [25]: 2 nM
- IC50 [26]: 3 nM
- IC50 [27]: 200 nM
- IC50 [28]: 576 nM
- IC50 [29]: 2 nM
- IC50 [30]: 7 nM
